High-throughput results from PubChem.
Only some compounds are listed: those with a hit (about 5.8% of all), similar ones and a draw of the others.
IDH1 mut inh: inhibitors of IDH1 R132H reductase, primary screen, biochemical, plate reader, single point | 70,000 tested, 0.18% active | diaphorase/resazurin fluorescence, 60 min | AID 624101, 2012 | inhibition, % at 10 µM; in the data active = inhibition above about 34%; inconclusive = no clear call, values can overlap the other calls; inactive = below about 11%;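 note: 0% = DMSO and 100% = no enzyme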
Pf Dd2 growth: P. falciparum Dd2 growth inhibitors, primary screen, SYBR Green fluorescence, single dose replicates; 94,000 tested, 2.3% active; 72 h; active compounds read low; activity change, % at 10 µM; in the data active = activity change below about -80%; inconclusive = no clear call, values can overlap the other calls
GASC1 inh: inhibitors of GASC-1 (KDM4C) histone demethylase, primary screen, biochemical, single concentration HTS; 96,000 tested, 0.15% active; GST-KDM4C 2-372, H3K9me3 peptide, LANCE TR-FRET; Lysine-specific demethylase 4C (Homo sapiens), Q9H3R0; inhibition, % at 12.5 µM;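 active = mean replicate inhibition above about 25%, with at least 55% of replicates also reaching it, limit read from the data, passing the limit was not always enough; inconclusive = only one of those two conditions met; inactive = neither condition met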
Target sequence (Q9H3R0 2-372 limits assumed): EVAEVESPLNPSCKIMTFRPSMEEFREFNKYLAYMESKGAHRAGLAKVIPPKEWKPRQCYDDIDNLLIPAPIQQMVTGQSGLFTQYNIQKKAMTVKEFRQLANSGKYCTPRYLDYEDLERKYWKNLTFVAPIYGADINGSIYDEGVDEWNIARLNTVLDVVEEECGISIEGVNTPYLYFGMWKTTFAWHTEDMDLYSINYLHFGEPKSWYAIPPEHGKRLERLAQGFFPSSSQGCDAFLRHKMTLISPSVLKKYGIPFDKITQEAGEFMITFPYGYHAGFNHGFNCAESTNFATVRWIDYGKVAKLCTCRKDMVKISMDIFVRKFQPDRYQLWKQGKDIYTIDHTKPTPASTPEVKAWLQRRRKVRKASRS
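Material: GST-tagged GASC-1 (JMJD2C) catalytic fragment, aa 2-372 / Quantity: enzyme final amount 10 nM / Medium: HEPES buffer, pH 7.5, plus ascorbate / Doses: one test concentration per compound / Incubation: 30 min reaction, 60 min detection, RT / Measured by: LANCE TR-FRET / Read-out: inhibition from TR-FRET ratio decrease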
T cruzi growth-1: T. cruzi intracellular proliferation inhibitors, primary screen, cell-based, beta-gal Tulahuen parasites, NIH3T3 host, luminescence; T. cruzi beta-gal in NIH3T3, GalScreen luminescence, 90 h; inhibition, % at 8.34 µM; AID 624255, 2012; 77,000 tested, 5.9% active;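 active = mean inhibition above about 93%, with at least 55% of replicates each passing it, limit read from the data, passing the limit was not always enough; inconclusive = only one of those two conditions holds; inactive = neither condition holds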
T cruzi growth-2: T. cruzi intracellular proliferation inhibitors, confirmation, cell-based, NIH3T3 host, beta-gal parasite, luminescence, cherry-pick | inhibition, % at 8.35 µM | shares compounds with T cruzi growth-1 | AID 651739, 2012 | 5,600 tested, 72% active | T. cruzi beta-gal in NIH3T3, GalScreen luminescence, 90 h;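 active = mean replicate inhibition above about 95% and at least 55% of replicates individually reaching it, limit read from the data; inconclusive = only one of the two criteria is met; inactive = neither criterion is met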
T cruzi growth-3: inhibitors of intracellular T. cruzi replication, confirmation, NIH3T3 host cells, beta-gal parasites, cherry-pick, set 2; shares compounds with T cruzi growth-1; T. cruzi beta-gal in NIH3T3, GalScreen luminescence, 90 h; inhibition, % at 2.09 µM; 5,600 tested, 21% active; AID 651740, 2012;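 active = mean inhibition above about 95%, with at least 55% of replicates also reaching it, limit read from the data; inconclusive = meets just one of the two conditions; inactive = meets neither condition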;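 note: plate controls were neutral control median for no effect and positive control median for full effect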
3T3 cytotox: cytotoxicity in mouse NIH/3T3 fibroblasts, confirmation, cytotoxicity control for T. cruzi proliferation inhibitor project, cell-based, cherry-pick, single point; shares compounds with T cruzi growth-1; cytotoxicity (signal decrease), % at 8.35 µM; AID 651742, 2012; 5,600 tested, 14% active; NIH/3T3 viability, CellTiter-Glo ATP luminescence, 90 h;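 active = mean signal decrease across replicates above about 35% based on untreated-well scatter, with enough replicates individually passing, limit read from the data; inconclusive = no rule stated though some were filed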;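 note: 0% = median of neutral control wells and 100% = median of positive control wells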
3T3 cytotox 2: NIH/3T3 fibroblast cytotoxicity, confirmation, cytotoxicity control, cell-based, cherry-pick, single point, set 2 | 5,600 tested, 56% active | NIH/3T3 viability, CellTiter-Glo ATP luminescence, 90 h | shares compounds with T cruzi growth-1 | inhibition, % at 24.9 µM;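 active = mean loss of cell viability signal at or above a set limit, and enough replicates individually reaching it; inconclusive = meets only the mean limit or only the replicate share; inactive = meets neither condition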;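 note: 0% = median of neutral control wells and 100% = median of positive control wells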
The depositor's hits bear a star.

How did C[C@@H]1CN([C@H](C)CO)C(=O)Cc2cc(NC(=O)CCCN(C)C)ccc2O[C@@H]1CN(C)Cc1ccc(-c2ccccc2)cc1 do in these assays?
IDH1 mut inh: 4; Pf Dd2 growth: -28

Results for C[C@@H]1CCCCO[C@H](CN(C)S(=O)(=O)c2ccccc2)[C@@H](C)CN([C@H](C)CO)C(=O)c2cc(NC(=O)Nc3ccc(C(F)(F)F)cc3)ccc2O1 ?
IDH1 mut inh: -1; Pf Dd2 growth: -75; GASC1 inh: 0; T cruzi growth-1: 115*; T cruzi growth-2: inconclusive; T cruzi growth-3: -28; 3T3 cytotox: 13; 3T3 cytotox 2: 2

Results for C[C@@H]1CN([C@@H](C)CO)S(=O)(=O)c2ccc(C3=CCCCC3)cc2O[C@H]1CN(C)S(=O)(=O)c1ccc(F)cc1 ?
Pf Dd2 growth: -78; GASC1 inh: 1; T cruzi growth-1: 121*; T cruzi growth-2: 104*; T cruzi growth-3: 92; 3T3 cytotox: 29; 3T3 cytotox 2: 31*

Results for COc1ccc(S(=O)(=O)N(C)C[C@@H]2Oc3ccc(NC(=O)Cn4cnnn4)cc3C(=O)N([C@H](C)CO)C[C@H]2C)cc1 ?
IDH1 mut inh: -4; Pf Dd2 growth: -24; GASC1 inh: -1; T cruzi growth-1: 105*; T cruzi growth-2: 52; T cruzi growth-3: -5; 3T3 cytotox: -14; 3T3 cytotox 2: 10

What do the screens show for `COc1ccccc1NC(=O)N1CC[C@@H]2[C@H]1c1cc(-c3ccc(F)cc3)ccc1N(C)[C@@H]2CO`?
Pf Dd2 growth: -13; GASC1 inh: 0; T cruzi growth-1: 112*; T cruzi growth-2: 98*; T cruzi growth-3: 107*; 3T3 cytotox: 14; 3T3 cytotox 2: 34*

How did CCC(=O)N(C)C[C@H]1Oc2cc(C#CC3(O)CCCC3)ccc2S(=O)(=O)N([C@@H](C)CO)C[C@@H]1C do in these assays?
IDH1 mut inh: 0; Pf Dd2 growth: 5; GASC1 inh: 1; T cruzi growth-1: 66

Results for CN1CCN(C(=O)C[C@H]2C=C[C@H](NC(=O)Nc3ccccc3F)[C@H](CO)O2)CC1 ?
IDH1 mut inh: 0; Pf Dd2 growth: 23; GASC1 inh: -1; T cruzi growth-1: 7

How did COC(=O)[C@@H]1[C@@H](CO)[C@@H]2Cn3c(ccc(-c4cncnc4)c3=O)[C@@H]2N1C(=O)C1CCC1 do in these assays?
Pf Dd2 growth: -5; GASC1 inh: 0; T cruzi growth-1: 52

How did C[C@@H]1CN([C@H](C)CO)C(=O)c2cccc(NC(=O)c3ccncc3)c2O[C@H]1CN(C)Cc1ccncc1 do in these assays?
IDH1 mut inh: 2; Pf Dd2 growth: -35; GASC1 inh: 0; T cruzi growth-1: 80

How did Cc1ccc(S(=O)(=O)N(C)C[C@@H]2Oc3cc(-c4cccc(F)c4)ccc3S(=O)(=O)N([C@H](C)CO)C[C@H]2C)cc1 do in these assays?
IDH1 mut inh: 0; Pf Dd2 growth: -58; GASC1 inh: -2; T cruzi growth-1: 104*; T cruzi growth-2: 92; T cruzi growth-3: 78; 3T3 cytotox: 69*; 3T3 cytotox 2: 47*

What do the screens show for `C[C@@H]1CN([C@@H](C)CO)C(=O)Cc2cc(NS(=O)(=O)c3ccccc3)ccc2O[C@@H]1CN(C)C(=O)Nc1ccc(F)cc1`?
Pf Dd2 growth: 9; GASC1 inh: 0

What do the screens show for `Cc1cccc(N(C)S(=O)(=O)c2ccc3c(c2)CCC(=O)N3)c1`?
IDH1 mut inh: -1
